Active and inactive are the calls of the source. The rule behind the calls is not given here.
Columns and labels:
Homo sapiens = species: Homo sapiens; assay: Selectivity ratio of EC50 for human muscarinic M3 receptor to EC50 for human muscarinic M5 receptor
[1] = target: T1, Muscarinic acetylcholine receptor M5 (Homo sapiens) (UniProt P08912); assay: Intrinsic activity at human muscarinic M5 receptor expressed in CHO cells coexpressing Gq protein up to 30 uM by calcium mobilization assay in absence of acetylcholine; format: functional, cell-based
T1 sequence (whole entry): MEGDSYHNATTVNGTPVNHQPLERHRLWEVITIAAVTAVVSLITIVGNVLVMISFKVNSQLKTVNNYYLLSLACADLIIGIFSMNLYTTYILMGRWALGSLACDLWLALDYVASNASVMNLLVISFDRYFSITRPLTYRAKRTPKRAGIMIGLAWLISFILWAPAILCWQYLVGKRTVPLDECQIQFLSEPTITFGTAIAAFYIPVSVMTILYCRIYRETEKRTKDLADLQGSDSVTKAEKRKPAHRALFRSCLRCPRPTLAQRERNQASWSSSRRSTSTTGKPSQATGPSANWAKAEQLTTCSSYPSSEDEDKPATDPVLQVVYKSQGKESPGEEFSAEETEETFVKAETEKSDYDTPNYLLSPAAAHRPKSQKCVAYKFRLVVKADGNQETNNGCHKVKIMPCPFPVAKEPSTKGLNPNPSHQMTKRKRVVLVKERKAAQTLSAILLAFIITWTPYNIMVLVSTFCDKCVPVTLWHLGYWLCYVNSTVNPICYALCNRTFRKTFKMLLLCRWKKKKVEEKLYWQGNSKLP

[2] = Apparent oral volume of distribution in Sprague-Dawley rat plasma at 10 mg/kg, ip; format: ADME, organism-based; parameters: dose 10 mg/kg; settings: read-out: Vc/F
In short: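 Male Sprague-Dawley rats (225-250 g) dosed ip at 10 mg/kg as a 5 mg/ml micro-suspension in 10% Tween 80 in sterile water. Plasma and brain sampled at 0.5, 1, 3 and 6 h, three animals per time point. Quantified by protein precipitation and LC-MS/MS against an internal standard. Brain values corrected for residual blood. PK parameters derived by noncompartmental analysis.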

[3] = target: T1, Muscarinic acetylcholine receptor M5 (Homo sapiens); assay: Displacement of [3H]NMS from human muscarinic M5 receptor expressed in CHO cells coexpressing Gq protein up to 30 uM by scintillation counting; format: cell-based
[4] = target: T2, Muscarinic acetylcholine receptor M4 (Rattus norvegicus) (UniProt P08485); assay: Activation of rat muscarinic M4 receptor expressed in CHO cells coexpressing chimeric Gqi5 protein assessed as potentiation of acetylcholine-induced intracellular Ca2+ mobilization up to 30 uM; format: functional, cell-based
T2 sequence (whole entry): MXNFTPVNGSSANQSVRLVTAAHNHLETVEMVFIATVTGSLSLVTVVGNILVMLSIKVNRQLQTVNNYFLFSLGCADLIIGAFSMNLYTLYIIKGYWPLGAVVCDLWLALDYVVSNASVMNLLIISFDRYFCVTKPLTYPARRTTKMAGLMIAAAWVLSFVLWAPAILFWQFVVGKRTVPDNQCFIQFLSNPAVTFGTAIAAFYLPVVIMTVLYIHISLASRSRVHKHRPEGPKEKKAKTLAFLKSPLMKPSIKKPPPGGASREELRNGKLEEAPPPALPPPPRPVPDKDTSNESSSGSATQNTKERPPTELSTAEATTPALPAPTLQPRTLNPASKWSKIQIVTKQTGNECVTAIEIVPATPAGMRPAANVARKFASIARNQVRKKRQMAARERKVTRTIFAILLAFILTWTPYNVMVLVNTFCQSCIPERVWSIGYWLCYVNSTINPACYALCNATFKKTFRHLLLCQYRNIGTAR

## COc1ccc(CN2C(=O)C(=O)c3cc(OC(F)(F)F)ccc32)cc1
Homo sapiens
  Ratio EC50: > 30
[1]
  Activity: inactive
[2]
  Vd/F: 59.6 L/kg
[3]
  Activity: inactive
[4]
  Activity: inactive
